Common to all, as to type: functional
For one experiment, the species on record is Oryctolagus cuniculus. In words: Percent stimulation of adenylate cyclase determined in rabbit heart membranes at 5 uM of compound as compared to 5 uM of forskolin. The note with it: Membrane.
The species named for the next experiment is Cavia porcellus. Nature of the experiment: Percent conversion of total labeled nucleotides to cyclic AMP, determined in guinea pig cerebral cortical vesicular entities at 200 uM concentration. In outline: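 Gray-matter cortex slices from male NIH guinea pigs (300 g) homogenized in O2/CO2-gassed KRB, pH 7.4. The 1000g pellet was labeled with [3H]adenine for 30 min at 37 °C, washed, post-incubated 15 min at 37 °C, and aliquoted. Aliquots were equilibrated 10 min at 37 °C, then given compound at 200 μM for 10 min at 30 °C and stopped with TCA. Read-out is labeled cAMP as percent of total labeled adenine nucleotides, reported as mean ± SEM.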

The species named for another experiment is Rattus norvegicus. Nature of the experiment: Concentration required to activate rat cerebral cortical adenylate cyclase activity elicited by 200 uM forskolin. The method, boiled down: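 Fresh crude cortical membranes from male Sprague-Dawley rats (150-175 g). Incubated in 50 mM Tris-HCl pH 7.5 with 1.0 mM IBMX, 5 mM MgCl2, 0.1 mM ATP plus [α-32P]ATP, 0.2 mM EGTA, and a creatine phosphate/creatine kinase regenerating system. About 100 μg protein per assay, 30 °C for 10 min, stopped with TCA, [32P]cAMP isolated. Run in triplicate. EC50 taken from ≥2 curves over 0.01–200 μM. Where full activation was not reached, EC50 is the concentration giving 50% of the maximal activity with 200 μM forskolin.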

Drawing on ChEMBL document CHEMBL1122456, “Structure-activity relationships for activation of adenylate cyclase by the diterpene forskolin and its derivatives” (J Med Chem, 1983), this text covers Stimulation, Conversion and EC50 for 20 compounds.

`C=C[C@@]1(C)C[C@@H](O)[C@H]2[C@H](O1)C(O)C(O)[C@H]1C(C)(C)CC[C@H](O)C21C` (some centres undefined) displayed a Stimulation in the experiment listed under Oryctolagus cuniculus of 1.6%. This compound returned a Conversion in the experiment listed under Cavia porcellus of 0.41%.
`C=C[C@@]1(C)CC(=O)[C@@]23OS(=O)O[C@H]4CCC(C)(C)[C@H](C(O)C(OC(C)=O)[C@H]2O1)C43C` (some centres undefined) came in with a Stimulation in the experiment filed under Oryctolagus cuniculus of 28%. For the same compound, the Conversion in the experiment listed under Cavia porcellus turned out to be 1.2%. Besides, the EC50 (in general, the concentration at which the effect is half-maximal) in the experiment filed under Rattus norvegicus is more than 200 µM.
`C=C[C@@]1(C)CC(=O)[C@@]2(O)[C@H](O1)C(OC=O)C(O)[C@H]1C(C)(C)CC[C@H](O)C12C` (some centres undefined) returned a Stimulation in the experiment filed under Oryctolagus cuniculus of 52%. This compound also returned a Conversion in the experiment listed under Cavia porcellus of 0.47%. Moreover, the EC50 in the experiment filed under Rattus norvegicus stood at 150 µM.
`CC(=O)OC1C(O)[C@H]2C(C)(C)CC[C@H](O)C2(C)[C@@]23OC(CO)[C@@](C)(CC2=O)O[C@H]13` (some centres undefined) came in with a Stimulation in the experiment filed under Oryctolagus cuniculus of 0%. In addition, in the experiment listed under Cavia porcellus, the Conversion is reported as 0.18%.
On to `C=C[C@@]1(C)CC(=O)[C@@]2(O)[C@H](O1)C(OC(=O)N(CC)CC)C(O)[C@H]1C(C)(C)CC[C@H](O)C12C` (some centres undefined), for which the Stimulation in the experiment listed under Oryctolagus cuniculus was found to be 59%. Besides, the Conversion in the experiment filed under Cavia porcellus came to 0.84%. In the experiment filed under Rattus norvegicus, this compound had a half-maximal effective concentration (EC50) of 200 µM.
Consider `C=C[C@@]1(C)CC(=O)[C@H]2[C@H](O1)C(OC(C)=O)C(O)[C@H]1C(C)(C)CCCC21C` (some centres undefined), for which the Stimulation in the experiment filed under Oryctolagus cuniculus amounted to 1%. Besides, the Conversion in the experiment listed under Cavia porcellus worked out at 0.18%.
In turn, `C=C[C@@]1(C)C[C@H](O)[C@@]2(O)[C@H](O1)C(OC(C)=O)C(O)[C@H]1C(C)(C)CC[C@H](O)C12C` (some centres undefined) yielded a Stimulation in the experiment filed under Oryctolagus cuniculus of 49%. In addition, the Conversion in the experiment listed under Cavia porcellus was found to be 0.97%. The same compound registered a concentration for a half-maximal effect (EC50) in the experiment filed under Rattus norvegicus of 50 µM.
Regarding `C=C[C@@]1(C)CC(=O)[C@@]2(O)[C@H](O1)C(OC(C)=O)C(O)[C@H]1C(C)(C)CCC(=O)C12C` (some centres undefined), in the experiment filed under Oryctolagus cuniculus, the Stimulation amounted to 47%. The Conversion in the experiment filed under Cavia porcellus was found to be 0.76%. The same compound had an EC50 in the experiment filed under Rattus norvegicus of 200 µM.
In the experiment filed under Oryctolagus cuniculus, `C=C[C@@]1(C)CC(=O)[C@@]2(O)[C@H](O1)C(OC(C)=O)C(O)[C@H]1C(C)(C)CC[C@H](O)C12C` (some centres undefined) came in with a Stimulation of 100%. The compound also registered a Conversion in the experiment listed under Cavia porcellus of 4.4%. For the same compound, in the experiment filed under Rattus norvegicus, it took 8 µM to reach a half-maximal effect (EC50).
Regarding `C=C[C@@]1(C)CC(=O)[C@@]23OC(=O)O[C@H]4CCC(C)(C)[C@H](C5OC(=O)OC5[C@H]2O1)C43C` (some centres undefined), the Stimulation in the experiment filed under Oryctolagus cuniculus turned out to be 1%. The same compound displayed a Conversion in the experiment filed under Cavia porcellus of 0.25%.
Consider `C=C[C@@]1(C)CC(=O)[C@H]2[C@H](O1)C(OC(C)=O)C(O)[C@H]1C(C)(C)CC[C@H](O)C21C` (some centres undefined), for which the Stimulation in the experiment filed under Oryctolagus cuniculus turned out to be 46%. The Conversion in the experiment listed under Cavia porcellus came out at 0.84%. The EC50 in the experiment listed under Rattus norvegicus amounted to 100 µM.
The corresponding values for `C=C[C@@]1(C)CC(=O)[C@@]2(O)[C@H](O1)C(OC(=O)CC)C(O)[C@H]1C(C)(C)CC[C@H](O)C12C` (some centres undefined) are 67%, 1.07% and 15 µM.
`C=C[C@@]1(C)CC(=O)[C@@]2(O)[C@H](O1)C(OS(=O)(=O)c1ccc(C)cc1)C(O)[C@H]1C(C)(C)CC[C@H](O)C12C` (some centres undefined) displayed a Stimulation in the experiment filed under Oryctolagus cuniculus of 5%. This compound also registered a Conversion in the experiment filed under Cavia porcellus of 0.16%. The EC50 in the experiment filed under Rattus norvegicus is more than 25 µM.
As for `C=C[C@@]1(C)CC(=O)[C@@]2(O)[C@H](O1)C(OC(=O)OCC)C(O)[C@H]1C(C)(C)CC[C@H](O)C12C` (some centres undefined), the Stimulation in the experiment filed under Oryctolagus cuniculus turned out to be 60%. Also, the Conversion in the experiment listed under Cavia porcellus is given as 4.01%. In the experiment listed under Rattus norvegicus, this compound displayed an EC50 of 8 µM.
As for `C=C[C@@]1(C)CC(=O)[C@@]2(O)[C@H](O1)C(O)C(O)[C@H]1C(C)(C)CC[C@H](O)C12C` (some centres undefined), the Stimulation in the experiment filed under Oryctolagus cuniculus stood at 51%. In addition, the Conversion in the experiment listed under Cavia porcellus was 1.37%. The EC50 in the experiment filed under Rattus norvegicus turned out to be 20 µM.
In the case of `C=C[C@@]1(C)CC(=O)[C@@]2(O)[C@H](O1)C(OC(C)=O)C(OC(C)=O)[C@H]1C(C)(C)CC[C@H](OC(C)=O)C12C` (some centres undefined), the Stimulation in the experiment filed under Oryctolagus cuniculus came to 20%. For the same compound, the Conversion in the experiment listed under Cavia porcellus worked out at 0.47%. The EC50 in the experiment listed under Rattus norvegicus was more than 200 µM.
For `C=C[C@@]1(C)CC(=O)[C@@]2(O)[C@H](O1)C(OC(=O)c1cc(OC)c(OC)c(OC)c1)C(O)[C@H]1C(C)(C)CC[C@H](O)C12C` (some centres undefined), in that order: 31%, 0.26% and more than 25 µM.
The corresponding values for `CC[C@@]1(C)CC(=O)[C@@]2(O)[C@H](O1)C(OC(C)=O)C(O)[C@H]1C(C)(C)CC[C@H](O)C12C` (some centres undefined) are 49%, 0.97% and 100 µM.
Compound `CC(=O)OC1C(O)[C@H]2C(C)(C)CC[C@H](O)C2(C)[C@@]2(O)C(=O)C[C@](C)(C3CO3)O[C@H]12` (some centres undefined) displayed a Stimulation in the experiment filed under Oryctolagus cuniculus of 5%. The compound also displayed a Conversion in the experiment listed under Cavia porcellus of 0.22%.
`C=C[C@@]1(C)CC(=O)[C@@]2(O)[C@H](O1)C(OC(C)=O)C(=O)[C@H]1C(C)(C)CCC(=O)C12C` (some centres undefined) showed a Stimulation in the experiment listed under Oryctolagus cuniculus of 0%. Further, the Conversion in the experiment listed under Cavia porcellus was found to be 0.17%.
